Published values gathered from unrelated publications.
Compare with care: the assays were run in different laboratories.
Cell line: NCI-H460
Observed: cell growth or viability

SMILES	assay	setting	endpoint	value
O=c1cc(OCc2cc(-c3ccccc3)no2)c2ccccc2o1	MTS	72 h	IC50	> 100 µM
Cc1nc(NC(=O)N2CCC[C@H]2C(N)=O)sc1-c1ccnc(C(C)(C)C(F)(F)F)c1	ATP luminescence	5 days	EC50	35.1 µM
Clc1ccc(-c2cc(CNc3cccc4cccnc34)on2)c(Cl)c1	MTS	72 h	IC50	> 100 µM
COc1ccc(NC(=O)NCc2cn(Cc3ccccc3C)nn2)cc1	CCK-8	50 µM, 72 h	viability	106%
O=C(CSc1nc2ccccc2s1)N/N=C/c1ccc(OCC(=O)Nc2ccc(Br)cc2)cc1	MTS	72 h	IC50	14 µM
FC(F)(F)c1cc(OCc2cc(-c3ccccc3)no2)c2ccccc2n1	MTS	72 h	IC50	> 100 µM
CCCCCCCCCCCCCCCCCCOc1ccccc1CC(=O)OCC[N+]1(C)CCCCC1	SRB	10 µM	inhibition	37.8%
COc1ccc(NC(=O)NCc2cn(Cc3ccc(Br)cc3)nn2)cc1	CCK-8	50 µM, 72 h	viability	77.1%
CCCCCCCCCCCCCCCCCCOc1cccc(CC(=O)OCC[N+]2(C)CCOCC2)c1	SRB	10 µM	inhibition	1%
Cc1ccccc1Cn1cc(-c2cccc(NC(=O)Nc3ccc(F)cc3)c2)nn1	CCK-8	50 µM, 72 h	viability	72.6%
CCCCCCCCCCCCCCCCCCOc1cccc(CC(=O)OCC[N+](C)(C)C)c1	SRB	10 µM	inhibition	2.4%
COc1ccc(NC(=O)Nc2cccc(-c3cn(Cc4ccc(Br)cc4)nn3)c2)cc1	CCK-8	50 µM, 72 h	viability	106%
N#Cc1ccc(-c2cc(COc3cc(C(F)(F)F)nc4ccccc34)on2)cc1	MTS	72 h	IC50	> 100 µM
COc1ccc(NC(=O)Nc2ccc(-c3cn(Cc4ccc(C)cc4)nn3)cc2)cc1	CCK-8	50 µM, 72 h	viability	83.2%
CCCCCCCCCCCCCCCCCCOc1ccccc1CC(=O)OCCC[N+](C)(C)C	SRB	10 µM	inhibition	19.9%
O=C(CSc1nc2ccccc2s1)N/N=C/c1ccc(OCC(=O)Nc2cccc(Br)c2)cc1	MTS	72 h	IC50	32.1 µM
FC(F)(F)c1ccc(-c2cc(COc3cc(C(F)(F)F)nc4ccccc34)on2)cc1	MTS	72 h	IC50	> 100 µM
COc1ccc(NC(=O)NCc2cn(Cc3ccc(C)cc3)nn2)cc1	CCK-8	50 µM, 72 h	viability	95.5%
CCCCCCCCCCCCCCCCCCOc1ccccc1CC(=O)OCC[N+](C)(C)C	SRB	10 µM	inhibition	86.5%
COc1cc([C@@H]2c3cc4c(cc3[C@@H](O[C@@H]3O[C@@H]5CO[C@@H](C)O[C@H]5[C@H](O)[C@H]3O)[C@H]3COC(=O)[C@H]23)OCO4)cc(OC)c1O	MTS	72 h	IC50	0.69 µM
CCCCCCCCCCCCCCCCCCOCC(COP(=O)([O-])OCC[N+](C)(C)C)OC (stereo not drawn)	SRB	10 µM	inhibition	53.6%
COc1ccc(NC(=O)Nc2ccc(-c3cn(Cc4cccc(Cl)c4)nn3)cc2)cc1	CCK-8	50 µM, 72 h	viability	87.4%
CCCCCCCCCCCCCCCCCCOc1ccc(CC(=O)OCCC[N+](C)(C)C)cc1	SRB	10 µM	inhibition	26.7%
c1ccc(-c2cc(CNc3cccc4cccnc34)on2)cc1	MTS	72 h	IC50	> 100 µM
CCCCCCCCCCCCCCCCCCOc1ccccc1CC(=O)OCC[N+]1(C)CCOCC1	SRB	10 µM	inhibition	30.8%
O=C(CSc1nc2ccccc2s1)N/N=C/c1ccc(OCC(=O)Nc2ccc([N+](=O)[O-])cc2)cc1	MTS	72 h	IC50	> 100 µM
FC(F)(F)c1ccc(-c2cc(CNc3cccc4cccnc34)on2)cc1	MTS	72 h	IC50	> 100 µM
